Laboratory results published in ChEMBL document CHEMBL4007484, “Pharmacokinetic optimitzation of CCG-203971: Novel inhibitors of the Rho/MRTF/SRF transcriptional pathway as potential antifibrotic therapeutics for systemic scleroderma” (Bioorg Med Chem Lett, 2017).

Experiments:
[1] = Inhibition of Rho/MRTF/SRF pathway (unknown origin) expressed in HEK293T cells assessed as reduction in Galpha12-stimulated MRTF-selective SRE.L promoter-driven luciferase activity after overnight incubation by luminescence assay; format: cell-based, Homo sapiens
In short: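 Signal was stimulated with Gα12 and luciferase activity was read. IC50 in μM is the mean of n ≥ 3.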

Homo sapiens = species on record: Homo sapiens; assay: Inhibition of Rho/MRTF/SRF pathway in human primary dermal fibroblasts assessed as inhibition of TGF-beta-stimulated ACTA2 gene expression by measuring ACTA2 mRNA level at 10 uM after 24 hrs by qRT-PCR method relative to control; set-up: scale not given: the % may be the effect or the level left
In short: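 Primary human dermal fibroblasts stimulated with TGF-β and treated with compound at 10 μM for 24 h. ACTA2 mRNA was measured by qPCR and expressed as percent of control, mean of n=3.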

Liver [2] = assay: Half life in CD-1 mouse liver microsomes at 1 uM in presence of NADPH by LC-MS/MS analysis; format: ADME, microsome
In short: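 Half-life measured by incubation in mouse liver microsomes.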

[3] = Thermodynamic aqueous solubility of the compound in water by nitrogen detection method; format: physicochemical; conditions: buffer
In short: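 Thermodynamic solubility in water, reported in μg/mL.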

Liver [4] = assay: Drug metabolism in CD-1 mouse liver microsomes assessed as oxidative metabolism at 20 uM after 3 mins in presence of NADPH by LC-MS/MS analysis; format: ADME, microsome; conditions: 0.05 h
[5] = AUC (0 to 7 hrs) in CD-1 mouse at 10 mg/kg, ip administered as single dose by LC-MS/MS analysis; format: ADME, organism-based; set-up: dose 10 mg/kg, time < 7 hr, route intraperitoneal; conditions: in vivo
In short: (§1)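 Mice dosed once, by intraperitoneal injection at 10 mg/kg or by oral gavage at 20 mg/kg. AUC is estimated from the plasma concentration curve over 0–7 h and is expressed as hr.ng/mL.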

[6] = AUC (0 to 7 hrs) in CD-1 mouse at 20 mg/kg, po administered via gavage as single dose by LC-MS/MS analysis; format: ADME, organism-based; set-up: time < 7 hr, dose 20 mg/kg, route oral; conditions: in vivo; in short: as §1
[7] = Plasma concentration in CD-1 mouse at 10 mg/kg, ip or 20 mg/kg, po administered via gavage as single dose measured at 0.5 hrs post dose by LC-MS/MS analysis; format: ADME, organism-based
In short: (§2)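 Plasma concentration in μM after a single dose in mice (IP 10 mg/kg or PO gavage 20 mg/kg), sampled at 0.5 h and at 7 h post-dose.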

[8] = Plasma concentration in CD-1 mouse at 10 mg/kg, ip or 20 mg/kg, po administered via gavage as single dose measured at 7 hrs post dose by LC-MS/MS analysis; format: ADME, organism-based; in short: as §2
Mus musculus [9] = assay: Antifibrotic activity in C57BL/6 mouse bleomycin-induced dermal fibrosis model assessed as inhibition of dermal thickness at 50 mg/kg, po qd for 2 weeks by Masson's trichrome staining based microscopic method relative to control; format: functional; conditions: C57BL/6, po, 336 h
In short: (§3)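 Three groups of mice (n=8) dosed daily for 14 days. The groups were: intracutaneous PBS; intracutaneous bleomycin plus vehicle by oral gavage; intracutaneous bleomycin plus test compound at 50 mg/kg by oral gavage. Read-outs were dermal thickness and skin hydroxyproline content. Each is given as the reduction of the bleomycin-induced increase.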

Mus musculus [10] = assay: Antifibrotic activity in C57BL/6 mouse bleomycin-induced dermal fibrosis model assessed as inhibition ofhydroxyproline content at 50 mg/kg, po qd for 2 weeks relative to control; format: functional; conditions: C57BL/6, po, 336 h; in short: as §3
Liver [11] = assay: Drug metabolism in CD-1 mouse liver microsomes assessed as 5,5-difluoro-1-(3-(furan-2-yl)benzoyl)piperidine-3-carboxylic acid formation at 20 uM after 3 mins in presence of NADPH by LC-MS/MS analysis; format: ADME, microsome; conditions: 0.05 h
Liver [12] = assay: Drug level in CD-1 mouse liver microsomes treated with CCG-222740 at 20 uM after 3 mins in presence of NADPH by LC-MS/MS analysis; format: ADME, microsome; conditions: 0.05 h

| Compound | IC50 [1] [nM] | t1/2 (Liver [2]) [min] | further results |
| --- | --- | --- | --- |
| CN(C(=O)C1CCCN(C(=O)c2cccc(-c3ccco3)c2)C1)c1ccc(Cl)cc1 (configuration not stated) | 8600 |  |  |
| CC(=O)N1CCN(C(=O)c2cccc(-c3ccco3)c2)CC1C(=O)Nc1ccc(Cl)cc1 (configuration not stated) | 21000 |  |  |
| O=C(Nc1ccc(Cl)cc1)C1CN(C(=O)c2cccc(-c3cn[nH]c3)c2)CC(F)(F)C1 (configuration not stated) | 4500 | 13 |  |
| CN(C)C1CC(C(=O)Nc2ccc(Cl)cc2)CN(C(=O)c2cccc(-c3ccco3)c2)C1 (configuration not stated) | 5800 | 3.3 |  |
| O=C(Nc1ccc(Cl)cc1)C1CCCN(C(=O)c2cncc(-c3ccco3)c2)C1 (configuration not stated) | 2900 | < 3 |  |
| O=C(Nc1ccc(Cl)cc1)C1CCCN(C(=O)c2csc(-c3ccco3)n2)C1 (configuration not stated) | 6200 |  |  |
| CC(=O)NC1CC(C(=O)Nc2ccc(Cl)cc2)CN(C(=O)c2cccc(-c3ccco3)c2)C1 (configuration not stated) | 5000 |  |  |
| O=C(Nc1ccc(Cl)cc1)C1CCCN(C(=O)c2cc(-c3ccco3)ncn2)C1 (configuration not stated) | 15300 |  |  |
| O=C(Nc1ccc(Cl)cc1)C1CCCN(C(=O)c2cc(-c3ccco3)[nH]n2)C1 (configuration not stated) | 5300 |  |  |
| O=C(Nc1ccc(Cl)cc1)C1CCCN(C(=O)c2cnc(-c3ccco3)s2)C1 (configuration not stated) | 5800 |  |  |
| O=C(Nc1ccc(Cl)cc1)C1CCCN(C(=O)c2cccc(-n3ccnc3)c2)C1 (configuration not stated) | 5200 |  |  |
| O=C(Nc1ccc(Cl)cc1)C1CCCN(C(=O)c2cc(-c3ccco3)on2)C1 (configuration not stated) | 6800 |  |  |
| O=C(Nc1ccc(Cl)cc1)C1CN(C(=O)c2cc(-c3ccco3)ccn2)CC(F)(F)C1 (configuration not stated) | 7100 | 2.5 |  |
| O=C(Nc1ccc(Cl)cc1)C1CN(C(=O)c2cccc(-c3ncc[nH]3)c2)CC(F)(F)C1 (configuration not stated) | 5500 |  |  |
| O=C1CC(C(=O)Nc2ccc(Cl)cc2)CN(C(=O)c2cccc(-c3ccco3)c2)C1 (configuration not stated) | 3900 |  |  |
| O=C(Nc1ccc(Cl)cc1)C1CN(C(=O)c2cccc(-c3ncccn3)c2)CC(F)(F)C1 (configuration not stated) | 3000 | 11.9 | Activity (Homo sapiens): 65%; Therm_solubility [3]: 75.4 µg/mL |
| O=C(Nc1ccc(Cl)cc1)C1CCCN(C(=O)c2cccc(-c3cn[nH]c3)c2)C1 (configuration not stated) | 3000 | 5.6 | Activity (Homo sapiens): 73% |
| O=C(Nc1ccc(Cl)cc1)C1CCCN(C(=O)c2cccc(-n3cccn3)c2)C1 (configuration not stated) | 2900 | 1.7 |  |
| O=C(NC1CCCN(C(=O)c2cccc(-c3ccco3)c2)C1)c1ccc(Cl)cc1 (configuration not stated) | 4900 |  |  |
| O=C(Nc1ccc(Cl)cc1)C1CN(C(=O)c2cncc(-c3ccco3)c2)CC(F)(F)C1 (configuration not stated) | 3500 | 3 |  |
| O=C(O)C1CN(C(=O)c2cccc(-c3ccco3)c2)CC(F)(F)C1 (configuration not stated) |  |  | Drug metabolism (Liver [12]): Metabolite_Detected |
| COC(=O)NC1CC(C(=O)Nc2ccc(Cl)cc2)CN(C(=O)c2cccc(-c3ccco3)c2)C1 (configuration not stated) | 5000 |  |  |
| O=C(Nc1ccc(Cl)cc1)C1CN(C(=O)c2cccc(-c3ccco3)c2)CCO1 (configuration not stated) | 3100 |  |  |
| O=C(Nc1ccc(Cl)cc1)C1CN(C(=O)c2cccc(-c3cncnc3)c2)CC(F)(F)C1 (configuration not stated) | 3200 |  |  |

Now from value to compound, other results behind:

| IC50 [1] [nM] | t1/2 (Liver [2]) [min] | Compound | further results |
| --- | --- | --- | --- |
| 370 | 16 | Cn1cncc1-c1cccc(C(=O)N2CC(C(=O)Nc3ccc(Cl)cc3)CC(F)(F)C2)c1 (configuration not stated) | Activity (Homo sapiens): 110%; Therm_solubility [3]: 14.9 µg/mL |
| 900 | < 3 | O=C(Nc1ccc(Cl)cc1)C1CN(C(=O)c2cccc(-c3cccnc3)c2)CC(F)(F)C1 (configuration not stated) |  |
| 800 | 2.8 | O=C(c1cccc(-c2ccco2)c1)N1CCCC(F)(C(=O)Nc2ccc(Cl)cc2)C1 (configuration not stated) |  |
| 2700 |  | COC(=O)N1CCN(C(=O)c2cccc(-c3ccco3)c2)CC1C(=O)Nc1ccc(Cl)cc1 (configuration not stated) |  |
| 1000 | 9.5 | O=C(Nc1ccc(Cl)cc1)C1CN(C(=O)c2cccc(-c3ccccn3)c2)CC(F)(F)C1 (configuration not stated) | Activity (Homo sapiens): 37%; Therm_solubility [3]: 3.9 µg/mL |
| 640 | 1.6 | O=C(Nc1ccc(Cl)cc1)C1CCCN(C(=O)c2cccc(-c3ccco3)c2)C1 (configuration not stated) | Activity (Homo sapiens): 37%; Drug metabolism (Liver [4]): Metabolite_Detected; Therm_solubility [3]: 13.4 µg/mL; AUC(0-t) at 7 h [5]: 1200 ng·h/mL |
| 920 | 3.4 | O=C(Nc1ccc(Cl)cc1)C1CCCN(C(=O)c2cccc(-c3cc[nH]n3)c2)C1 (configuration not stated) |  |
| 810 | 1.8 | O=C(c1cccc(-c2ccco2)c1)N1CCCC(COc2ccc(Cl)cc2)C1 (configuration not stated) |  |
| 1900 | < 3 | O=C(Nc1ccc(Cl)cc1)C1CCCN(C(=O)c2cc(-c3ccco3)ccn2)C1 (configuration not stated) |  |
| 550 | 0.84 | CC1(C(=O)Nc2ccc(Cl)cc2)CCCN(C(=O)c2cccc(-c3ccco3)c2)C1 (configuration not stated) |  |
| 530 | 6.9 | O=C(Nc1ccc(Cl)cc1)C1CN(C(=O)c2cc(F)cc(-c3ccncc3)c2)CC(F)(F)C1 (configuration not stated) | AUC(0-t) at 7 h [6]: 36400 ng·h/mL; concentration at 0.5 h [7]: 13.2 µM; Activity (Homo sapiens): 14%; Therm_solubility [3]: 9.8 µg/mL; AUC(0-t) at 7 h [5]: 26700 ng·h/mL; concentration at 7 h [8]: 1.3 µM |
| 98 | 1.4 | C=C1CC(C(=O)Nc2ccc(Cl)cc2)CN(C(=O)c2cccc(-c3ccco3)c2)C1 (configuration not stated) | Activity (Homo sapiens): 9.5% |
| 550 | 7.8 | O=C(Nc1ccc(Cl)cc1)C1CN(C(=O)c2cccc(-c3ccncc3)c2)CC(F)(F)C1 (configuration not stated) | AUC(0-t) at 7 h [6]: 33700 ng·h/mL; inhibition in vivo at 50 mg/kg (Mus musculus [9]): 55%; concentration at 0.5 h [7]: 14.4 µM; Activity (Homo sapiens): 31%; Therm_solubility [3]: 23.1 µg/mL; AUC(0-t) at 7 h [5]: 15300 ng·h/mL; inhibition in vivo at 50 mg/kg (Mus musculus [10]): 62%; concentration at 7 h [8]: 2.4 µM |
| 1200 | 7.7 | O=C(Nc1ccc(Cl)cc1)C1CN(C(=O)c2cncc(-c3ccncc3)c2)CC(F)(F)C1 (configuration not stated) | Activity (Homo sapiens): 190%; Therm_solubility [3]: 62 µg/mL |
| 600 | 4.9 | O=C(Nc1ccc(Cl)cc1)C1CN(C(=O)c2cccc(-c3ccco3)c2)CC(F)(F)C1 (configuration not stated) | Activity (Homo sapiens): 9.3%; Therm_solubility [3]: 2.3 µg/mL; AUC(0-t) at 7 h [5]: 9200 ng·h/mL; Drug metabolism (Liver [11]): Metabolite_Detected |
| 680 | 4.8 | O=C(Nc1ccc(Cl)cc1)C1CN(C(=O)c2cccc(-n3cccn3)c2)CC(F)(F)C1 (configuration not stated) | Activity (Homo sapiens): 140%; Therm_solubility [3]: 23 µg/mL |
